In the library only some 3.2% were active in any assay of this set; here they are far more common.
Cneo AK release – Cryptococcus neoformans lysis via adenylate kinase release; C. neoformans lysis, adenylate kinase release luminescence, 4 h; normalised: neutral wells 0, clomiphene wells 100; lysis activity, % at 15 µM; actives 0.2% (n = 360,000);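 active means mean lysis activity across replicates of at least 80%, whatever share of replicates individually reach that level; inactive means mean lysis activity below 80%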
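Material: C. neoformans cells | Amount: Yeast cell density of 5 × 10^6 cells/mL | Medium: Fresh YPD growth medium | Dosing: Single dose | Times: Static 4 h at 37 °C with compound, 1 h detection | Detection: AK luminescence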
MLL AF4-AF9 inh – inhibitors of human MLL-AF4/AF9 interaction. AlphaScreen, biotin-AF4 peptide binding to FLAG-AF9. inhibition, % at 10 µM. actives 0.47% (n = 350,000). AID 651704;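 active means every replicate reaching a set inhibition limit, whatever the replicate mean, cut at about 25% in these data; inconclusive means mean inhibition reaches that limit but some replicates miss it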
Target sequence (P42568 whole entry, looked up): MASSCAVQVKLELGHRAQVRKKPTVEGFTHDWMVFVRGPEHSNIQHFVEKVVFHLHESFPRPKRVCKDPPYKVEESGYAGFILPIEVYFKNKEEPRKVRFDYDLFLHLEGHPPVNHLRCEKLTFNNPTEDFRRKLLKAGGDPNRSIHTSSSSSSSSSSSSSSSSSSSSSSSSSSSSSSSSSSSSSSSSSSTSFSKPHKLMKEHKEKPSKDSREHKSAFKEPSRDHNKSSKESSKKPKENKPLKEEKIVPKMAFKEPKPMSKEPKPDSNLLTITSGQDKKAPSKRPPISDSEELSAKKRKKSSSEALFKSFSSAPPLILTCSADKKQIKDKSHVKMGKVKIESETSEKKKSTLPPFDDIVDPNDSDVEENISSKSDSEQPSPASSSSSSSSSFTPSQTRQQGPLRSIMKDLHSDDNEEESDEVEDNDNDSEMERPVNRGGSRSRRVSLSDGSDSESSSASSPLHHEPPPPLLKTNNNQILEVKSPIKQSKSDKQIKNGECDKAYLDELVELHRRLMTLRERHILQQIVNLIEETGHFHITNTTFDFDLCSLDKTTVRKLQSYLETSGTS
DENV2 CPE – DENV2-induced cell death inhibition; DENV2-infected cells, cytopathic effect rescue, plate reader; CPE inhibition, % at 9.99 µM; actives 1.7% (n = 350,000); in the data active means CPE inhibition above about 20%, passing the limit was not always enough; inconclusive means no clear call, values can overlap the other calls; tested in BHK-21 cells
S100A4 inh HTS – blocks human S100A4 binding to myosin IIA peptide; P26447; S100A4/TAMRA-MyoIIA peptide fluorescence polarization; inhibition, % at 10.7 µM; actives 0.14% (n = 360,000); AID 652163;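 active means mean inhibition of at least 70% across replicates, with every replicate also reaching that level; inconclusive means mean inhibition reaches 70% but some replicates fall short; inactive means mean inhibition below 70%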
Target sequence (P26447 whole entry, looked up): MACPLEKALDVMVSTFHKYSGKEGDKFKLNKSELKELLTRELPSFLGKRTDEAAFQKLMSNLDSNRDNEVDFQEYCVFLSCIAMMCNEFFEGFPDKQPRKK
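Test system – S100A4 monomer (human) · Compound – single-point compound testing · Schedule – 5 min incubation before reading · Probe or stimulus – TAMRA-labelled myosin IIA heavy-chain peptide probe, 5 nM · Benchmarks – neutral control DMSO, positive control TFP · Medium – Calcium-containing HEPES buffer, pH 7.2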
Ecoli rRNA inh – inhibitors of bacterial rRNA selective over humanized ribosomes. E. coli WT GFP vs humanized-ribosome RFP mutants, fluorescence, 24 h; active compounds read low; DMSO median 0, no signal -100. GFP signal change (wild-type ribosome), % (test concentration not listed). actives 1.6% (n = 350,000). AID 720706;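 active means significant combined selectivity score with lowered wild-type GFP, culture density cut under 30%, mutant RFP and density less affected; inactive means any of these conditions unmet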
PfHsp90 yeast 2 – inhibits growth of yeast expressing Plasmodium falciparum Hsp90 | inhibition, % at 9.4 µM | S. cerevisiae expressing PfHsp90, BacTiter-Glo ATP, 48 h; yeast lacking PDR1 and PDR3 efflux regulators | actives 0.32% (n = 310,000);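 active means every replicate shows inhibition above about 80%, whatever the replicate mean, limit read from the data; inconclusive means mean inhibition reaches the set limit but some replicate falls short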
A number is an active result; - = inactive; ? = inconclusive; . = no result given.

SMILES	Cneo AK release	MLL AF4-AF9 inh	DENV2 CPE	S100A4 inh HTS	Ecoli rRNA inh	PfHsp90 yeast 2
COc1cc(O)c(C(CCN2CCCC2)c2ccc(N(C)C)cc2)c(OC)c1 (configuration not stated)	-	39.0	?	-	-	-
OC[C@H]1[C@H](c2ccc(-c3ccc(F)cc3)cc2)[C@@H]2CN(Cc3ccncc3)CCCCN12	-	-	44	-	-19	.
N#Cc1ccc(C23CC4(C2)[C@H](CN(Cc2ccc(C(F)(F)F)cc2)[C@@H]4c2ccccc2)C3c2ccc(C(F)(F)F)cc2)cc1 (some centres not stated)	.	-	-	-	.	.
COc1ccc(CNc2ncc(-c3ccc(F)cc3)n2C)cc1OC	-	-	?	-	-	-
Nc1nc(-c2ccc([N+](=O)[O-])cc2)cs1	-	.	.	.	.	-
CCCCC(=O)NC(=S)Nc1cccc(NC(=O)c2ccccc2)c1	.	-	-	-	-19	-
COc1ccc(NC(=O)N2C[C@H]3[C@@H](c4ccccc42)[C@@H](CO)N3C(=O)C2CCCCC2)cc1	-	-	-	-	-	.
CCCNC(=O)N[C@H]1CC[C@H](CC(=O)NC2CCC2)O[C@@H]1CO	.	-	.	.	-	.
CC(=O)NC1=NC(=O)/C(=C/c2cc(C)n(-c3cccc(C(=O)O)c3)c2C)S1	.	-	-	-	-	-
CCC[C@@H]1C[C@@H](C(=O)NC(C(C)Cl)[C@H]2O[C@H](SC)[C@H](O)[C@@H](O)[C@H]2O)N(C)C1 (some centres not stated)	-	-	-	-	.	-
O=S(=O)(Nc1ccc(Br)cc1)c1cccc2cccnc12	.	-	-	-	-26	-
COCCOC(=O)N1C(=O)[C@@]2(c3cc(C#CC4(O)CCCCCC4)ccc31)[C@H](c1ccc(OCCO)cc1)N1[C@H](c3ccccc3)[C@H](c3ccccc3)OC(=O)[C@H]1[C@@H]2C(N)=O	-	-	69	-	.	.
O=C(C[C@H]1CC[C@H]2[C@@H](COC[C@@H](O)CN2S(=O)(=O)c2ccccc2)O1)NCC1CCCCC1	-	-	-	-	-	.
CCCCNC(=S)N1CCN(c2ccc(C(C)=O)cc2)CC1	.	-	-	-	-22	-
Oc1c(C(Nc2ccccn2)c2cccnc2)cc(Cl)c2cccnc12 (configuration not stated)	.	43	-	-	-	103
CCNc1nc(NCC)nc(-n2nc(C)cc2C)n1	-	-	-	-	-42	-
Cc1cc(C)cc(-n2cccc2/C=C2/C(=N)N3C(=NC2=O)SN=C3S(C)(=O)=O)c1	.	-	-	-	-28	-
O=C(O)C[C@@H]1C=C[C@H](NC(=O)CCN2CCCCC2)[C@@H](CO)O1	.	-	-	-	-	.
CO[C@@H]1CN(C)C(=O)c2ccc(NC(=O)C3CC3)cc2OC[C@@H](C)NC[C@H]1C	-	-	-	-	-	.
C[C@H]1CCCCO[C@H](CN(C)S(=O)(=O)c2cn(C)cn2)[C@@H](C)CN([C@@H](C)CO)C(=O)c2cc(NS(=O)(=O)c3ccc(F)cc3)ccc2O1	-	-	-	-	-	.
CC(C)NC(=O)N[C@@H]1CC[C@H](CCn2cc(-c3ccc(F)cc3)nn2)O[C@@H]1CO	-	-	-	-	-	.
C[C@H]1CCCCO[C@@H](CN(C)C(=O)Nc2ccccc2)[C@@H](C)CN([C@@H](C)CO)C(=O)c2cc(NC(=O)Nc3ccc(C(F)(F)F)cc3)ccc2O1	.	-	36	.	-	.
COC(=O)c1cc(NC(=O)CN(c2ccccc2OC)S(=O)(=O)c2ccccc2)ccc1Cl	-	.	.	-	-21	-
COc1cc(OC)cc(-c2nnc(SCc3c(F)cccc3Cl)o2)c1	-	-	-	-	-28	-
c1ccc(-c2csc(-c3ccc(-c4csnn4)cc3)n2)cc1	.	-	54	-	-	-
SMILES	Cneo AK release	MLL AF4-AF9 inh	DENV2 CPE	S100A4 inh HTS	Ecoli rRNA inh	PfHsp90 yeast 2
CNC(=O)C[C@H]1CC[C@@H]2[C@H](COc3ccc(NS(=O)(=O)c4cccc(F)c4)cc3C(=O)N2C)O1	-	-	-	-	-	.
N#C[C@@H]1[C@@H](c2ccccc2C2=CCCC2)[C@H](CO)N1C(=O)Cc1ccncc1	.	-	29	-	-	.
C[C@H](CO)N1C[C@H](C)[C@H](CN(C)CC2CC2)Oc2ccc(NC(=O)Cc3ccccc3)cc2C1=O	-	-	-	-	-	.
CC(C)NC(=O)N(C)C[C@@H]1Oc2ccc(NS(C)(=O)=O)cc2CC(=O)N([C@H](C)CO)C[C@@H]1C	-	-	-	-	-	.
CCCNC(=O)C[C@H]1C[C@H]2c3cc(NC(=O)CN(C)C)ccc3O[C@H]2[C@@H](CO)O1	-	.	-	.	-	.
CC(C)c1cc(C(C)C)c(S(=O)(=O)N2CCNCC2)c(C(C)C)c1	-	-	-	-	-44	-
O=C1C=CC2(O[C@H](c3ccccc3)[C@@H](c3ccccc3)O2)[C@H](Sc2ccccc2O)C1	.	-	-	-	-	113.2
CC(C)NC(=O)N1[C@@H]2c3cccc(=O)n3C[C@@H]2[C@@H](CO)[C@@H]1C(=O)N1CCc2ccccc2C1	-	-	-	-	-	.
NNC(=O)c1ccc(CSc2cccc3cccnc23)cc1	-	-	-	-	-	-
Cc1[nH]n(-c2cccc(Cl)c2)c(=O)c1C=NCc1ccco1	.	-	-	-	-	-
O=C(Cc1cn(Cc2ccccc2)c2ccccc12)Nc1ccc(Oc2cccnc2)cc1	.	.	48.6	-	-	.
Cc1cccc(NCc2cc(Cl)ccc2O)n1	-	-	-	-	-52	-
COc1ccccc1CNC(=O)C[C@H]1C[C@@H]2c3cc(NC(=O)c4cccnc4)ccc3O[C@@H]2[C@@H](CO)O1	-	-	-	-	-	.
CC(C)[C@H](NC(=O)c1cccs1)C(=O)N1CCC[C@H]1C(=O)NCc1ccccc1	.	.	26	-	-	.
CCC(=O)Nc1sc(Cc2ccc3c(c2)OCO3)c(C)c1C(N)=O	.	-	-	-	-26	-
COc1ccc(S(=O)(=O)Nc2ccc3c(c2)C(=O)N([C@H](C)CO)C[C@H](C)[C@H](CN(C)Cc2ccc4c(c2)OCO4)OCCCC[C@H](C)O3)cc1	-	-	58.5	-	-	.
